Laboratory results published in ChEMBL document CHEMBL1152599, “Synthesis and in vitro activities of new anticancer duplex drugs linking 2'-deoxy-5-fluorouridine (5-FdU) with 3'-C-ethynylcytidine (ECyd) via a phosphodiester bonding” (2009).

Key:
Type in all cases: functional
CCRF-CEM = test: Anticancer activity against human CCRF-CEM cells after 48 hrs by sulforhodamine B assay
Method in brief: (§1)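 NCI 60-cell-line anticancer screen. Each compound is tested at a minimum of five concentrations in 10-fold dilutions with 48 h drug exposure. Cell viability/growth is estimated by sulforhodamine B protein staining. GI50 is the log10 molar concentration giving 50% growth inhibition, read from the dose-response curves and mean graphs of the NCI data screening report. TGI was taken from double screens.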

HL-60 = test: Anticancer activity against human HL-60(TB) cells after 48 hrs by sulforhodamine B assay; conditions: HL-60, 48 h
Method in brief: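 NCI 60-cell-line anticancer screen. Drugs tested at a minimum of five concentrations at 10-fold dilutions with 48 h exposure. Cell growth estimated by sulforhodamine B protein assay. GI50 is log10 of the molar concentration giving 50% growth inhibition, read from the screening data sheet, dose-response curves and mean graphs.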

K562 = test: Anticancer activity against human K562 cells after 48 hrs by sulforhodamine B assay; conditions: K562, 48 h; method in brief: as §1
MOLT-4 = test: Anticancer activity against human MOLT4 cells after 48 hrs by sulforhodamine B assay; conditions: MOLT-4, 48 h; method in brief: as §1
[1] = Anticancer activity against human […] cells after 48 hrs by sulforhodamine B assay; method in brief: as §1
SR = test: Anticancer activity against human SR cells after 48 hrs by sulforhodamine B assay
Method in brief: (§2)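 Tested in the NCI 60-human-tumour-cell-line screen. Compounds were applied at a minimum of five concentrations in 10-fold dilutions with 48 h exposure. Cell growth was estimated by sulforhodamine B protein staining. GI50 (log10 of molar concentration giving 50% growth inhibition) and TGI were read from the data sheets, dose-response curves and mean graphs. Some cell lines were screened twice.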

A549 = test: Anticancer activity against human A549 cells after 48 hrs by sulforhodamine B assay; conditions: A549, 48 h; method in brief: as §1
EKVX = test: Anticancer activity against human EKVX cells after 48 hrs by sulforhodamine B assay; method in brief: as §1
HOP-62 = test: Anticancer activity against human HOP62 cells after 48 hrs by sulforhodamine B assay; conditions: HOP-62, 48 h; method in brief: as §1
LOX IMVI = test: Anticancer activity against human LOXIMVI cells after 48 hrs by sulforhodamine B assay; method in brief: as §1
Malme-3M = test: Anticancer activity against human MALME-3M cells after 48 hrs by sulforhodamine B assay; method in brief: as §1
M14 = test: Anticancer activity against human M14 cells after 48 hrs by sulforhodamine B assay; conditions: M14, 48 h; method in brief: as §1
SK-MEL-2 = test: Anticancer activity against human SK-MEL-2 cells after 48 hrs by sulforhodamine B assay; conditions: SK-MEL-2, 48 h; method in brief: as §1
SK-MEL-28 = test: Anticancer activity against human SK-MEL-28 cells after 48 hrs by sulforhodamine B assay; conditions: SK-MEL-28, 48 h; method in brief: as §1
SK-MEL-5 = test: Anticancer activity against human SK-MEL-5 cells after 48 hrs by sulforhodamine B assay; conditions: SK-MEL-5, 48 h; method in brief: as §1
UACC-257 = test: Anticancer activity against human UACC257 cells after 48 hrs by sulforhodamine B assay; conditions: UACC-257, 48 h; method in brief: as §2
UACC-62 = test: Anticancer activity against human UACC62 cells after 48 hrs by sulforhodamine B assay; conditions: UACC-62, 48 h; method in brief: as §2
IGROV-1 = test: Anticancer activity against human IGROV1 cells after 48 hrs by sulforhodamine B assay; conditions: IGROV-1, 48 h; method in brief: as §1
OVCAR-3 = test: Anticancer activity against human OVCAR-3 cells after 48 hrs by sulforhodamine B assay; conditions: OVCAR-3, 48 h; method in brief: as §1
OVCAR-4 = test: Anticancer activity against human OVCAR4 cells after 48 hrs by sulforhodamine B assay; conditions: OVCAR-4, 48 h; method in brief: as §1
OVCAR-5 = test: Anticancer activity against human OVCAR5 cells after 48 hrs by sulforhodamine B assay; conditions: OVCAR-5, 48 h; method in brief: as §1
OVCAR-8 = test: Anticancer activity against human OVCAR8 cells after 48 hrs by sulforhodamine B assay; conditions: OVCAR-8, 48 h; method in brief: as §1
SK-OV-3 = test: Anticancer activity against human SKOV3 cells after 48 hrs by sulforhodamine B assay; conditions: SK-OV-3, 48 h; method in brief: as §1
786-0 = test: Anticancer activity against human 786-0 cells after 48 hrs by sulforhodamine B assay; conditions: 786-0, 48 h; method in brief: as §1
A498 = test: Anticancer activity against human A498 cells after 48 hrs by sulforhodamine B assay; conditions: A498, 48 h; method in brief: as §1
ACHN = test: Anticancer activity against human ACHN cells after 48 hrs by sulforhodamine B assay; method in brief: as §1
CAKI-1 = test: Anticancer activity against human Caki1 cells after 48 hrs by sulforhodamine B assay; conditions: CAKI-1, 48 h; method in brief: as §1
RXF 393 = test: Anticancer activity against human RXF393 cells after 48 hrs by sulforhodamine B assay; conditions: RXF 393, 48 h; method in brief: as §1
SN12C = test: Anticancer activity against human SN12C cells after 48 hrs by sulforhodamine B assay; method in brief: as §1
TK-10 = test: Anticancer activity against human TK10 cells after 48 hrs by sulforhodamine B assay; conditions: TK-10, 48 h; method in brief: as §2
UO-31 = test: Anticancer activity against human UO31 cells after 48 hrs by sulforhodamine B assay; conditions: UO-31, 48 h; method in brief: as §2
PC-3 = test: Anticancer activity against human PC3 cells after 48 hrs by sulforhodamine B assay; conditions: PC-3, 48 h; method in brief: as §1
DU-145 = test: Anticancer activity against human DU145 cells after 48 hrs by sulforhodamine B assay; conditions: DU-145, 48 h; method in brief: as §1
MCF7 = test: Anticancer activity against human MCF7 cells after 48 hrs by sulforhodamine B assay; conditions: MCF7, 48 h; method in brief: as §1
NCI/ADR-RES = test: Anticancer activity against human NCI/ADR-RES cells after 48 hrs by sulforhodamine B assay; method in brief: as §1
MDA-MB-231 = test: Anticancer activity against human MDA-MB-231 cells after 48 hrs by sulforhodamine B assay; conditions: MDA-MB-231, 48 h; method in brief: as §1
[2] = Anticancer activity against human Hs 578T cells after 48 hrs by sulforhodamine B assay; method in brief: as §1
MDA-MB-435 = test: Anticancer activity against human MDA-MB-435 cells after 48 hrs by sulforhodamine B assay; conditions: MDA-MB-435, 48 h; method in brief: as §1
MDA-N = test: Anticancer activity against human MDA-N cells after 48 hrs by sulforhodamine B assay; method in brief: as §1
BT-549 = test: Anticancer activity against human BT549 cells after 48 hrs by sulforhodamine B assay; conditions: BT-549, 48 h; method in brief: as §1
T47D = test: Anticancer activity against human T47D cells after 48 hrs by sulforhodamine B assay; method in brief: as §2
HOP-92 = test: Anticancer activity against human HOP92 cells after 48 hrs by sulforhodamine B assay; conditions: HOP-92, 48 h; method in brief: as §1
NCI-H226 = test: Anticancer activity against human NCI-H226 cells after 48 hrs by sulforhodamine B assay; conditions: NCI-H226, 48 h; method in brief: as §1
NCI-H23 = test: Anticancer activity against human NCI-H23 cells after 48 hrs by sulforhodamine B assay; conditions: NCI-H23, 48 h; method in brief: as §1
NCI-H322M = test: Anticancer activity against human NCI-H322M cells after 48 hrs by sulforhodamine B assay; method in brief: as §1
NCI-H460 = test: Anticancer activity against human NCI-H460 cells after 48 hrs by sulforhodamine B assay; conditions: NCI-H460, 48 h; method in brief: as §1
NCI-H522 = test: Anticancer activity against human NCI-H522 cells after 48 hrs by sulforhodamine B assay; conditions: NCI-H522, 48 h; method in brief: as §1
COLO 205 = test: Anticancer activity against human COLO205 cells after 48 hrs by sulforhodamine B assay; conditions: COLO 205, 48 h; method in brief: as §1
HCC 2998 = test: Anticancer activity against human HCC2998 cells after 48 hrs by sulforhodamine B assay; conditions: HCC 2998, 48 h; method in brief: as §1
HCT-116 = test: Anticancer activity against human HCT116 cells after 48 hrs by sulforhodamine B assay; conditions: HCT-116, 48 h; method in brief: as §1
HCT-15 = test: Anticancer activity against human HCT15 cells after 48 hrs by sulforhodamine B assay; conditions: HCT-15, 48 h; method in brief: as §1
HT-29 = test: Anticancer activity against human HT-29 cells after 48 hrs by sulforhodamine B assay; conditions: HT-29, 48 h; method in brief: as §1
KM12 = test: Anticancer activity against human KM12 cells after 48 hrs by sulforhodamine B assay; conditions: KM12, 48 h; method in brief: as §1
SW-620 = test: Anticancer activity against human SW620 cells after 48 hrs by sulforhodamine B assay; conditions: SW-620, 48 h; method in brief: as §2
SF-268 = test: Anticancer activity against human SF268 cells after 48 hrs by sulforhodamine B assay; conditions: SF-268, 48 h; method in brief: as §1
SF-295 = test: Anticancer activity against human SF295 cells after 48 hrs by sulforhodamine B assay; conditions: SF-295, 48 h; method in brief: as §1
SF-539 = test: Anticancer activity against human SF539 cells after 48 hrs by sulforhodamine B assay; conditions: SF-539, 48 h; method in brief: as §1
SNB-19 = test: Anticancer activity against human SNB19 cells after 48 hrs by sulforhodamine B assay; conditions: SNB-19, 48 h; method in brief: as §1
SNB-75 = test: Anticancer activity against human SNB75 cells after 48 hrs by sulforhodamine B assay; conditions: SNB-75, 48 h; method in brief: as §2
U-251 = test: Anticancer activity against human U251 cells after 48 hrs by sulforhodamine B assay; conditions: U-251, 48 h; method in brief: as §2

O=c1[nH]c(=O)n([C@H]2C[C@H](O)[C@@H](CO)O2)cc1F [FLOXURIDINE]
GI50 (CCRF-CEM): 6.31 nM
GI50 (HL-60): 200 nM
GI50 (K562): 794 nM
GI50 (MOLT-4): 39.8 nM
GI50 [1]: 794 nM
GI50 (SR): 12.6 nM
GI50 (A549): 12.6 nM
GI50 (EKVX): 10000 nM
GI50 (HOP-62): 25.1 nM
GI50 (LOX IMVI): 25.1 nM
GI50 (Malme-3M): 7940 nM
GI50 (M14): 158 nM
GI50 (SK-MEL-2): 10000 nM
GI50 (SK-MEL-28): 2000 nM
GI50 (SK-MEL-5): 200 nM
GI50 (UACC-257): 3160 nM
GI50 (UACC-62): 39.8 nM
GI50 (IGROV-1): 2510 nM
GI50 (OVCAR-3): 2510 nM
GI50 (OVCAR-4): 10000 nM
GI50 (OVCAR-5): 6310 nM
GI50 (OVCAR-8): 126 nM
GI50 (SK-OV-3): 2000 nM
GI50 (786-0): 100 nM
GI50 (A498): 1260 nM
GI50 (ACHN): 31.6 nM
GI50 (CAKI-1): 31.6 nM
GI50 (RXF 393): 3980 nM
GI50 (SN12C): 200 nM
GI50 (TK-10): 5010 nM
GI50 (UO-31): 126 nM
GI50 (PC-3): 316 nM
GI50 (DU-145): 251 nM
GI50 (MCF7): 6.31 nM
GI50 (NCI/ADR-RES): 1260 nM
GI50 (MDA-MB-231): 3980 nM
GI50 [2]: 3980 nM
GI50 (MDA-MB-435): 3160 nM
GI50 (MDA-N): 1260 nM
GI50 (BT-549): 1000 nM
GI50 (T47D): 1260 nM
GI50 (HOP-92): 794 nM
GI50 (NCI-H226): 10000 nM
GI50 (NCI-H23): 501 nM
GI50 (NCI-H322M): 501 nM
GI50 (NCI-H460): 2 nM
GI50 (NCI-H522): 2510 nM
GI50 (COLO 205): 1580 nM
GI50 (HCC 2998): 1 nM
GI50 (HCT-116): 126 nM
GI50 (HCT-15): 2000 nM
GI50 (HT-29): 2510 nM
GI50 (KM12): 6310 nM
GI50 (SW-620): 10000 nM
GI50 (SF-268): 12.6 nM
GI50 (SF-295): 39.8 nM
GI50 (SF-539): 3.98 nM
GI50 (SNB-19): 2000 nM
GI50 (SNB-75): 200 nM
GI50 (U-251): 126 nM
